Assay outcomes as filed in PubChem BioAssay.
A selection: hits, their analogues and other compounds. The true share with any hit is near 2.4%.
SENP1 FRET inh: SENP1 (human) catalytic domain inhibition. Q9P0U3. recombinant SENP1 catalytic domain, CyPet-SUMO1-YPet FRET cleavage. inhibition, % at 10 µM. 360,000 compounds, 0.21% hits. AID 624204;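 active means inhibition at least 30% at 10 µM, raw YFP signal under a set limit, fluorescence ratio 0.5 to 1.5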;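 further: 0% = enzyme with DMSO and 100% = no enzyme wells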
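Assay system: hSENP1 catalytic domain, recombinant. Amount: SENP1 enzyme, 20 pM final. Schedule: 50 min reaction, RT, dark. Technique: FRET, CFP and YFP emission. Control set: no-enzyme wells low, DMSO-plus-enzyme wells high control.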
MT1-MMP act inh: MT1-MMP (human) activation inhibition | P50281 | HT1080 RFP-PRO-GFP cells, GFP/RFP ratio fluorescence, overnight; percent of plate control window, DMSO zero | GFP/RFP ratio change, % at 20 µM | 360,000 compounds, 0.061% hits | AID 651647;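 active means GFP/RFP ratio change of at least 30% with cell ATP level not reduced by more than half and red fluorescence within 50% of control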
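Material – HT1080 RFP-PRO-GFP cells · Control set – DMSO wells and RFP-L50D-GFP cells · Incubation – overnight cell settling, then overnight compound exposure, 37 °C, 5% CO2 · Compound dosing – single-point 20 µM compound, 1% DMSO · Read-out – GFP/RFP fluorescence ratio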
MIN6 prolif: induces beta-cell replication in MIN6 cells | AID 2380 | MIN6 cells proliferation, ATPlite luminescence, 48 h; cells starved in 0.2% serum; 100% = growth in 10% serum | proliferation, % at 10 µM | 330,000 compounds, 0.29% hits;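 active means compounds whose signal lies at least 3.5 SD above the mean of all wells on their plate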;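 further: 0% = DMSO-treated cells in low-serum medium and 100% = 10% serum control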
Myeloid diff 2: compounds promoting myeloid differentiation | ER-HoxA9 myeloid progenitors, lysozyme-GFP differentiation, flow cytometry | calls only at 10 µM | 360,000 compounds, 1% hits;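 active means normalized GFP-positive differentiation at or above the plate's own cutoff, the solvent-only control mean plus 3 SD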;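 further: cells exposed to compound for four days before flow analysis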
NRP1-CendR mod: NRP-1/CendR interaction modulation. FAM-RPARPAR peptide binding to NRP-1, fluorescence polarization. inhibition, % at 25 µM. 360,000 compounds, 0.85% hits. AID 602438;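 active means inhibition or corrected inhibition above about 18%, plus a signal ratio from 0.5 to 1.5, limit read from the data, passing the limit was not always enough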
Target sequence (O14786 whole entry, looked up): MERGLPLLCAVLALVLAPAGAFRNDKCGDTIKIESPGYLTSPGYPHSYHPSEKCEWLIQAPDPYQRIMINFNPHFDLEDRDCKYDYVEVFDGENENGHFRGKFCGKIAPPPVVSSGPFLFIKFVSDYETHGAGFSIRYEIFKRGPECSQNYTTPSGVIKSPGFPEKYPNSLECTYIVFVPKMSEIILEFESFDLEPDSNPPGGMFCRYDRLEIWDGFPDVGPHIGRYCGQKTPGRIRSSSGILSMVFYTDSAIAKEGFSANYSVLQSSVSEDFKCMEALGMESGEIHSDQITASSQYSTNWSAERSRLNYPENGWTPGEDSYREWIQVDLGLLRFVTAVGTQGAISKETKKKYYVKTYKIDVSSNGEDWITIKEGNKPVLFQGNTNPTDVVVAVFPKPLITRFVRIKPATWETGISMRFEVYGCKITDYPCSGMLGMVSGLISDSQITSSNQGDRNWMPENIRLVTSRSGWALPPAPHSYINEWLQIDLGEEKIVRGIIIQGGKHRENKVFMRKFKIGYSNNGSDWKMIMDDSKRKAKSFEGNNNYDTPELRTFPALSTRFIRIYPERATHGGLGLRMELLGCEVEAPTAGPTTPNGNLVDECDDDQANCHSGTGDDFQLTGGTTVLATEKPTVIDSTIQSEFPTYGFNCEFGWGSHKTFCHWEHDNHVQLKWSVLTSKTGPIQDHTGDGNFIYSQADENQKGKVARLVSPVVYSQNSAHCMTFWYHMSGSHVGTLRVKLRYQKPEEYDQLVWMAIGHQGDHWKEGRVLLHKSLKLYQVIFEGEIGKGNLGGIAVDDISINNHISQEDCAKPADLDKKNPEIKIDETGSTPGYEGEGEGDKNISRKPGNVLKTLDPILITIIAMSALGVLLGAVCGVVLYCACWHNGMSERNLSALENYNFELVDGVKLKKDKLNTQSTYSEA
DAGLB inh: blocks human DAGLB lipase activity | 340,000 compounds, 0.059% hits | inhibition, % at 5.17 µM | HEK293T DAGLB membrane lysate, EnzChek fluorogenic substrate; in the data active means inhibition above about 34%;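 further: 0% = enzyme with vehicle and 100% = wells lacking enzyme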
Myeloid diff CP1: promotes myeloid progenitor differentiation. 2,300 compounds, 2% hits. shares compounds with Myeloid diff 2. AID 651706. calls only. ER-HoxA9 myeloid progenitors, GFP/Mac1 double-positive flow;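 active means share of green or green-and-red cells above 9 and 9% in run 1 or 4 and 3% in run 2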
GFP autofluor: counter-screen for myeloid differentiation promoters: compound fluorescence; shares compounds with Myeloid diff 2; ER-HoxA9 myeloid progenitors, no estrogen, GFP autofluorescence flow cytometry; vehicle wells 0%, positive control 100%; fluorescence response, % (no concentration beside the values); 2,300 compounds, 7.4% hits;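 active means over 5% cells positive for green fluorescent reporter, or over 2% positive for both it and APC stain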;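 further: range taken on the double positive population between DMSO and positive control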
The depositor's hits bear a star; i = inactive; x = no result given; + = active, no number.

SMILES	SENP1 FRET inh	MT1-MMP act inh	MIN6 prolif	Myeloid diff 2	NRP1-CendR mod	DAGLB inh	Myeloid diff CP1	GFP autofluor
Fc1ccccc1N1CCN(C2CCCN(Cc3ccccc3C(F)(F)F)C2)CC1 (stereo unspecified)	0.5	2.1	-1.4	+	-3.0	-4.5	i	0.0
O=C(O)c1cccnc1Nc1ccc(Cl)cc1	2.3	-2.8	-1.8	+	-0.7	-0.1	+	0.5
Cc1c(Br)c(C(N)=O)nn1C	1.2	-4.5	-0.1	i	8.9	1.3	x	x
Cc1ccc(-c2nnc(-c3ccc(NC(=O)Cc4cccs4)cc3)o2)cc1	0.0	1.5	-4.1	+	-12.1	1.7	i	0.0
CNc1nnc(Sc2ncccc2[N+](=O)[O-])s1	1.2	3.0	-1.0	i	-4.0	0.5	x	x
CCNc1nc(Oc2ccc(=O)n(C)n2)nc(N2CCOCC2)n1	1.0	8.2	-0.3	i	5.4	-1.2	x	x
CCCOC(=O)c1c(NC(=O)CCCn2nc([N+](=O)[O-])c(Cl)c2C)sc(C(=O)OC)c1C	0.2	3.4	-3.8	i	-7.6	0.1	i	0.0
Cc1cc(C)cc(OCc2nc(-c3cccnc3)no2)c1	-0.2	-1.7	0.3	+	-19.4	-4.5	i	0.3
O=C(CSc1nc2ccccc2n1CC(=O)N1CCCC1)NCc1ccc2c(c1)OCO2	1.3	0.1	-0.3	i	-15.7	2.8	i	0.0
Cc1cnc(C(=O)N2CCN(S(=O)(=O)c3ccc(F)c(F)c3F)CC2)cn1	0.9	6.1	-2.0	i	9.6	0.9	x	x
CCn1c(C(=O)N2CCCC(C(=O)NCCc3ccc(C)cc3)C2)cc2sccc21 (stereo unspecified)	-6.4	2.8	-2.6	i	-1.0	-0.7	i	0.3
O=C(c1ccc([N+](=O)[O-])o1)N1CCN(c2nc3ccc(F)cc3s2)CC1	1.0	-0.1	-4.4	i	-2.1	-0.5	i	0.0
COc1cc(C(=O)NNC(=O)c2cc(-c3ccccc3)n[nH]2)cc(OC)c1C	0.4	2.3	-2.1	i	6.7	5.3	i	0.7
COC1=C/C(=C/c2c(N)n3nc(-c4ccc(C)cc4)sc3nc2=O)C=CC1=O	-27.6	-15.8	x	x	-317.9	16.5	x	x
CCn1c(SCC(=O)Nc2nccs2)nnc1-c1ccc(C)cc1	1.0	10.7	-2.4	i	-4.3	1.5	x	x
CCC1c2ccc(C)n2CCN1C(=O)Nc1cc(Cl)ccc1OC (stereo unspecified)	-36.1	-21.9	-5.1	x	-2.9	-1.3	i	1.0
Cn1c(=O)[nH]c(=O)c2c1nc(Br)n2Cc1cccc(Br)c1	1.9	12.5	-4.2	i	-15.5	3.4	i	0.0
CCN(CC)c1ccc2cc(C(C)=O)c(=O)oc2c1	-21.9	-0.8	1.1	i	-39.8	-22.8	x	x
O=C1C(O)=C(O)C(=O)c2ccccc21	3.6	3.4	-3.6	i	2.2	-19.7	i	0.3
O=C(NNC(=O)C12CC3CC(CC(C3)C1)C2)c1ccccc1[N+](=O)[O-]	1.5	-2.9	0.0	i	16.3	-0.3	i	0.0
Nc1nc(SCC(=O)Nc2ccc(Cl)cn2)n[nH]1	-1.2	2.0	-1.8	i	12.3	-0.3	x	x
CCN1/C(=N\N)c2cccc3cccc1c23	-28.5	20.7	-1.1	+	-187.1	1.9	i	94.1*
CN1/C(=C\C(=O)C[n+]2cccc(Br)c2)C(C)(C)c2ccccc21	-6.0	-2.7	-6.6	+	-19.8	2.0	i	0.9
COc1ccc(N/C=C2/CCCCC2=O)cc1	-3.4	-5.2	-2.9	i	2.0	0.6	i	0.7
Cc1cc(C)c(C(=O)COC(=O)c2ccc([N+](=O)[O-])o2)cc1C	-0.7	2.4	-3.6	i	1.4	-3.8	x	x
SMILES	SENP1 FRET inh	MT1-MMP act inh	MIN6 prolif	Myeloid diff 2	NRP1-CendR mod	DAGLB inh	Myeloid diff CP1	GFP autofluor
Cc1cc(/C=C2\SC(=S)NC2=O)c(C)n1-c1ccccc1	-43.1	-34.7	-4.0	i	-148.6	x	i	6.9*
NC(c1csc(NC(=O)Nc2cccc(Cl)c2)n1)c1ccccc1Cl (stereo unspecified)	-1.8	-5.2	x	i	4.6	x	x	x
COCc1cc(=O)[nH]c(Nc2nc3ccc(C)cc3o2)n1	-0.5	2.6	-5.4	i	2.6	0.6	i	3.8
O=C(CN1C(=O)NC2(CCCCC2)C1=O)N1CCN(S(=O)(=O)c2cccc(F)c2)CC1	-1.6	-3.8	1.3	i	3.0	-3.5	x	x
CCOC1=C/C(=C/c2c(N)n3nc(-c4ccccc4)sc3nc2=O)C=CC1=O	-26.3	-108.8	-0.1	+	-274.7	x	i	5.2*
COc1cc(-c2ncc3ccccn23)cc(OC)c1OC	-5.8	-5.1	-3.1	+	-2.2	1.5	i	0.0
COc1ccc([C@H]2C[C@H](n3cc(-c4ccc(F)cc4)nn3)[C@@H](O)CN2CC2CCCCC2)cc1	-6.1	5.5	x	+	-8.0	-3.9	i	0.3
COc1cccc(C2CC(c3ccccc3)Nc3nc(N)nn32)c1 (stereo unspecified)	1.2	0.6	-3.0	i	9.5	0.1	x	x
COc1ccc(/C=N/NC2=NS(=O)(=O)c3ccccc32)cc1OC(C)=O	4.3	-5.1	3.6	i	10.0	0.9	i	0.0
CN=C1c2cc3c(Br)c(OC)ccc3n2CCN1C	1.6	-0.3	-1.1	i	14.0	0.7	x	x
Cc1onc(-c2ccccc2Cl)c1C(=O)Nc1ccccc1N1CCOCC1	-1.4	-4.7	5.3	i	-8.9	-0.9	x	x
Cc1c(/C=N/NC(N)=O)c2ccccn2c1C(=O)c1ccc(F)cc1	9.2	4.9	-1.2	i	-6.5	2.6	x	x
Cc1oc(C(=O)O)cc1CSc1nnc(-c2ccccc2)n1C	0.0	0.6	-2.5	i	3.6	1.0	i	0.9
COc1ccc(C(CCNCc2ccccc2)c2ccc(F)cc2)cc1 (stereo unspecified)	0.8	-0.1	-6.3	i	-4.7	-3.0	i	1.6
CC(/C=N/NC(=O)c1cccnc1)=C\c1ccco1	-3.0	-5.2	0.6	i	-8.0	0.7	i	0.0
